Only some compounds are listed: those with a hit (about 2.5% of all), similar ones and a draw of the others.
Pemphigus Ab inh: inhibitors of pemphigus antibody binding to DSG3, primary screen, biochemical, bead-based, flow cytometry, scFv-GFP; binding (percent of control), % at 10 µM; 310,000 tested, 0.48% active; Desmoglein-3 (Homo sapiens), P32926; DSG3-coupled beads, scFv-anti-DSG3-GFP binding; active compounds read low;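 active = binding more than 3 SD below its plate's average and above zero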;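 also: hits lower antibody fragment binding to DSG3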
Target sequence (P32926 whole entry, looked up, the tested form may be a part): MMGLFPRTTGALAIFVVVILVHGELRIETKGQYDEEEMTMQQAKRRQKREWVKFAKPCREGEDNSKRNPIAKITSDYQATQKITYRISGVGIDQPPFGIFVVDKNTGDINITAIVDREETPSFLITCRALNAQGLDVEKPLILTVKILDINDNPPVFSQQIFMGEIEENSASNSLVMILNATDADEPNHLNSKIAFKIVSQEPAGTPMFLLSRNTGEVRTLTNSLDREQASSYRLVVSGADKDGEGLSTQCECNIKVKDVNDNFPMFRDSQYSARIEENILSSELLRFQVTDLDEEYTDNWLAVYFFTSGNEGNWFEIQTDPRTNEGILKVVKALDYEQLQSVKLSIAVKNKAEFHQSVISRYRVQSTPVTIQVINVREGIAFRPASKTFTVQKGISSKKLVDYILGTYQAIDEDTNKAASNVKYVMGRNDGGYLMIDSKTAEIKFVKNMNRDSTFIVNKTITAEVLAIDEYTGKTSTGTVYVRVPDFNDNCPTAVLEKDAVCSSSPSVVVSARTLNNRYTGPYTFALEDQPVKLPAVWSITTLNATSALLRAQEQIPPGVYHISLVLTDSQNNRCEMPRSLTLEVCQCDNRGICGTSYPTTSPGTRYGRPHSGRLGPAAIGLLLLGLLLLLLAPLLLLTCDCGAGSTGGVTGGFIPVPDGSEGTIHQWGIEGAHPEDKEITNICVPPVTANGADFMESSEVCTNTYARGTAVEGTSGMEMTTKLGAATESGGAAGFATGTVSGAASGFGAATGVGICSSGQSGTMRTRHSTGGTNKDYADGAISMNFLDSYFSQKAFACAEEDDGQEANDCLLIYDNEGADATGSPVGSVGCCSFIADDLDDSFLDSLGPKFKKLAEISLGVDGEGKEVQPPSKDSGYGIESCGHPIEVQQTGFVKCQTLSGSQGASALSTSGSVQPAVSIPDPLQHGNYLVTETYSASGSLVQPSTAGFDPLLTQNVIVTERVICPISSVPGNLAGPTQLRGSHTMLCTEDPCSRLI
TRPC6 act: mouse TRPC6 channel activators, primary screen, cell-based, HEK293, membrane potential dye; B-score at 10 µM; AID 2550, 2010; 310,000 tested, 0.13% active; HEK293-TRPC6 membrane potential dye fluorescence; active compounds read high;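 active = B-score of the integrated fluorescence ratio above library mean plus 3 SD, and starting fluorescence ratio within library mean plus 5 SD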;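 also: higher score means more depolarization so channel activation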
TRPC4 PAM: positive allosteric modulators of TRPC4, primary screen, cell-based, mouse TRPC4beta, HEK293 mu-opioid, Fluo-4 calcium. 310,000 tested, 0.42% active. DAMGO EC20, Fluo-4 Ca2+ flux; active compounds read high. B-score at 10 µM;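 active = B-score of calcium response area above 5 SD of library B-scores, with initial fluorescence ratio within 5 SD of library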;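 also: B-score of integrated fluorescence ratio over time as area under calcium response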
TRPC6 inh: mouse TRPC6 channel inhibitors, primary screen, cell-based, HEK293, membrane potential dye; ACh-evoked depolarization; active compounds read low; B-score at 10 µM; Short transient receptor potential channel 6 (Mus musculus), Q61143; 310,000 tested, 1.1% active;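 active = B-score under library mean minus 3 SD, initial fluorescence not abnormally high, positive integrated signal ratio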;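 also: B-score derived from integrated fluorescence ratio over the kinetic read; more negative B-score means stronger inhibition of depolarization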
TRPC4 act: activators of mouse TRPC4 channel, primary screen, Fluo4 calcium, HEK293 TRPC4beta/mu-opioid cells | Short transient receptor potential channel 4 (Mus musculus), Q9QUQ5 | Fluo4 calcium fluorescence; active compounds read high | B-score at 10 µM | 310,000 tested, 0.49% active | AID 2237, 2010;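 active = B-score above 5 SD of library B-scores, and initial fluorescence ratio not above library mean plus 5 SD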;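 also: positive B-score marks a calcium rise read as TRPC4 activation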
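Material: HEK293 stable line with TRPC4beta plus mu-opioid receptor; technique: Fluo4 calcium-sensitive dye fluorescence, kinetic, 1 Hz baseline; timing: Fluo4 dye loading 45 min at room temperature, 110 s recording; controls: assay buffer as low control, maximal DAMGO as high control; read-out: integrated baseline-normalised fluorescence ratio, converted to per-well B score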
TRPC4 inh: inhibitors of mouse TRPC4 channel, primary screen, Fluo4 calcium, HEK293 TRPC4beta/mu-opioid cells. DAMGO-evoked Fluo4 calcium flux; active compounds read low. B-score at 10 µM. 300,000 tested, 0.39% active. AID 2247, 2010;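 active = B-score over 3 SD under the library average, no early fluorescence shift, positive overall ratio signal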
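Material: HEK293 cells with stable TRPC4beta plus mu-opioid receptor expression; probe or stimulus: DAMGO in two steps, submaximal then maximal; technique: Fluo4 calcium fluorescence by kinetic imaging, 5 s 1 Hz baseline; measure: integrated fluorescence ratio relative to baseline, converted to per-well B score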
Numbers without * were called inactive; i = inactive; nt = no result shown; ! = a repeat was not active.

SMILES	Pemphigus Ab inh	TRPC6 act	TRPC4 PAM	TRPC6 inh	TRPC4 act	TRPC4 inh
C=CCN1C(=O)/C(=C/C=C2/N(CC)c3ccc(S(=O)(=O)N(C)C)cc3N2CC)SC1=S	112	i	10*	i	64*	i
COCCSc1ccccc1C(=O)N1CCN(c2ccccc2)CC1	99	i	i	i	i	i
Cc1nnc(NC(=O)c2c(-c3ccccc3Cl)noc2C)s1	101	i	i	i	i	i
CNC(=O)c1cc2cc(OC)ccc2oc1=O	nt	i	i	i	i	i
N[C@@H](Cc1ccccc1)C(=O)N1CCC(C(=O)N[C@@H](Cc2c[nH]c3ccccc23)C(=O)O)CC1	104	i	i	i	i	-6*
O=C(O)CCN1C(=O)/C(=C2\C(=O)N(Cc3ccccc3Cl)c3ccccc32)SC1=S	93	i	i	i	i	i
CCOC(=O)c1ccc2ncc(C(=O)OCC)c(NCc3ccco3)c2c1	47*	i	i	i	i	i
CCN(C[C@H]1N[C@@](CC)(C(=O)OC)[C@H]2C(=O)N(C)C(=O)[C@@H]12)C(=O)COC	99	nt	nt	nt	nt	nt
N#C/C(=C\c1ccc(O)cc1)c1nc2ccccc2o1	89	i	i	i	i	i
Cc1ccc(-n2c(-c3ccccc3)c[n+]3c2CCc2ccccc2-3)c(C)c1	130	i	i	-5.5*	i	i
N=C1c2ccccc2CN1NC(=O)c1cccc(S(=O)(=O)N2CCCCC2)c1	99	i	i	i	49*	i
Cc1cc(Nc2ccc3c(c2)OCCO3)c2ccccc2n1	100	i	i	i	i	i
CCN(C(=O)COc1ccc(C)nc1[N+](=O)[O-])C1CCS(=O)(=O)C1 (configuration not stated)	91	i	i	i	i	i
COc1ccc(CNc2nc(-c3cccnc3)nn2C(=O)C(C)C)cc1	97	i	i	i	i	-5*
COc1ccc(OCC(O)CN2CCNCC2)cc1 (configuration not stated)	105	i	i	i	i	i
CCOc1cc(N2CCOCC2)c(OCC)cc1NC(=O)COC(=O)c1ccc([N+](=O)[O-])o1	92	nt	nt	nt	nt	nt
Fc1ccc(-n2cc(CNCCc3ccncc3)c(-c3ccccc3Cl)n2)cc1	101	i	i	i	i	-6*
COc1ccc(CCNC(=O)c2cc3c(=O)n4ccccc4nc3n(CCCN3CCOCC3)c2=N)cc1OC	116	i	i	i	i	i
O=S(=O)(c1ccccc1)N1CCN(CC(O)COc2ccc3c(c2)CCC3)CC1 (configuration not stated)	79*	i	i	i	i	i
COc1ccc(NC(=O)C(CC(C)C)NC(=O)C2CCCCC2)c(OC)c1 (configuration not stated)	99	i	i	i	i	i
O=C(Nc1ccc(N2CCOCC2)cc1)c1ccc2nc(-c3ccco3)c(-c3ccco3)nc2c1	2.0*	i	i	i	i	i
CC(=O)Nc1cccc(-c2csc(Nc3ccccn3)n2)c1	70*	i	i	i	i	i
COC(=O)CS(=O)(=O)c1nnc([C@H](Cc2ccccc2)NC(=O)OC(C)(C)C)o1	110	i	i	i	i	-5*
CNc1nc(-c2ccc(S(=O)(=O)N3CCCCC3)cc2)cs1	82*	nt	nt	nt	nt	nt
CC(NCCC1(Cc2ccccc2Cl)CCOC(C)(C)C1)c1cccs1 (configuration not stated)	107	i	i	i	68*	i
SMILES	Pemphigus Ab inh	TRPC6 act	TRPC4 PAM	TRPC6 inh	TRPC4 act	TRPC4 inh
COc1ccc2sc(N(CCN(C)C)C(=O)c3cc(Cl)sc3Cl)nc2c1	103	i	i	i	i	i
COc1ccc(-c2ccc(-c3cc(=O)oc4cc(OC)c(OC)c(OC)c34)cc2)cc1	108	nt	nt	nt	nt	nt
CCN1CCN(c2c(S(=O)(=O)c3ccc(C)c(C)c3)cnc3ccc(F)cc23)CC1	98	i	i	i	61*	i
CC(C)(C)c1cc(NC(=O)CSc2nncs2)n(-c2ccccc2)n1	100	i	i	i	i	i
O=C(CCCn1c(=O)[nH]c2ccccc2c1=O)NC1CCCCCC1	108	i	i	i	i	i
COc1cc(OC)c(NC(=O)c2sc3ncn(CC(=O)N4CCOCC4)c(=O)c3c2C)cc1Cl	88	i	i	i	i	i
CC(=O)NS(=O)(=O)c1ccc(N)cc1	25*!	i	i	i	i	i
CC1(C#CC[N+]2(C)CCCCC2)CCC2C(O1)c1ccccc1OC2(C)C (configuration not stated)	97	i	21*	i	i	i
Cc1cccc(OCCC(=O)NCC(c2ccccc2)N(C)C)c1 (configuration not stated)	105	i	i	i	103*	i
Cc1nn(-c2ccccn2)c2c1C(=O)CC(C)(C)C2Br (configuration not stated)	91	i	i	i	i	i
COc1ccc(C(=O)C2CCCN(Cc3ccc4nonc4c3)C2)c(OC)c1 (configuration not stated)	118	i	i	i	i	-6*
CC1C/C(=N/NC(=O)c2ccc(CSc3nc4ccccc4[nH]3)cc2)CC(C)(C)C1 (configuration not stated)	112	i	i	i	i	i
C=CCc1cc(Cl)ccc1OCCCNC(C)C	132	i	i	i	i	i

Screening results: PubChem, several laboratories
